# Active and inactive are the calls of the source. The calls are words filed in the database; no cut-off is given here.
# What was measured:
# [1] = target: Fibroblast growth factor receptor 2 (Homo sapiens) (UniProt P21802); assay: Induction of FGFR2 receptor relocalization in human KATO III stomach cancer cell line at 100 nM measured for 3 hrs by immunofluorescence assay; type: cell-based; conditions: filed as activator
# How it was run: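 KATO III cells treated with 100 nM for 3 or 6 h, fixed in 2% formaldehyde 2 min, blocked 5% BSA 1 h, anti-FGFR2 overnight, Alexa Fluor 488 secondary 1 h, DAPI 10 min; imaged by fluorescence microscopy.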
# [2] = target: T1, Protein cereblon/Fibroblast growth factor receptor 2 (Homo sapiens, UniProt P21802+Q96SW2); assay: PROTAC activity at CRBN/FGFR2 in human KATO III stomach cancer cell line assessed as FGFR2 degradation measured for 6 hrs in presence of bortezomib by immunoblot analysis; type: cell-based
# How it was run: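 KATO III cells were pretreated with 1 μM proteasome inhibitor (MG132 or bortezomib), then exposed to degrader at 100 nM for 6 h. FGFR2 was read by immunoblot against β-actin loading, with ECL detection.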
# [3] = Nephrotoxicity in ICR mouse assessed as effect on creatinine level at 20 mg/kg, po measured for 30 days; type: toxicity, organism-based; conditions: in vivo, 720 h, time 30 day
# How it was run: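 ICR mice given 20 mg/kg/day orally for 30 days (n = 6), vehicle controls; mortality and clinical signs checked daily, then AST/ALT and creatinine, organ weights, haematology and H&E of heart, liver, spleen, lung, kidney.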
# NCI-H1975 = assay: Antiproliferative activity against human NCI-H1975 cells assessed as reduction in cell viability measured for 72 hrs by celltiter-glo reagent based assay; type: functional; conditions: NCI-H1975, 72 h
# How it was run: (§1)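 Cancer lines KATO III, SNU16, NCI-H716, NCI-H1975, MV-4-11 and HEK293T treated 72 h; antiproliferative IC50 given as mean ± s.d. from three independent biological experiments.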
# [4] = Toxicity in ICR mouse assessed as morphological changes in spleen at 20 mg/kg, po measured for 30 days by hematoxyin-eosin staining based analysis; type: organism-based; conditions: in vivo, 720 h, time 30 day
# How it was run: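 ICR mice (n = 6) were dosed orally at 20 mg/kg/day for 30 days, alongside vehicle-treated controls. Mortality and clinical signs were checked daily. At the end, body and organ weights were recorded. Heart, liver, spleen, lung and kidney were examined by hematoxylin and eosin staining.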
# [5] = target: T1, Protein cereblon/Fibroblast growth factor receptor 2; assay: PROTAC activity at CRBN/FGFR2 in human KATO III stomach cancer cell line assessed as FGFR2 degradation by measuring FGFR2 expression level upto 100 nM by Western blotting analysis; type: cell-based; conditions: time 12.0 hrs, TDE = time-dependent effect
# How it was run: (§2)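 KATO III cells treated 6 h across 0.5–10,000 nM (DMSO stock, final DMSO below 0.5%); FGFR2 immunoblotted, quantified as FGFR2/β-actin ratio normalized to DMSO-treated cells, three independent biological experiments; DC50 and Dmax derived from the curve.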
# SNU-16 [6] = assay: Antitumor activity against human SNU-16 cells xenografted in BALB/c nude mouse assessed as reduction in PLCgamma phosphorylation in tumor at 20 mg/kg, po measured at 4 hrs; type: functional, organism-based
# How it was run: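 Female BALB/c nude mice, 5 weeks old (20–22 g), s.c. right-flank SNU-16 implants, randomized by body weight into groups (n = 5) once tumours reached 50–100 mm3. Dosing 20 mg/kg/day intragastric in 0.5% CMC-Na for 15 d; vehicle controls. Tumour width and length measured every 2 days; tumours harvested 4 h after last dose and lysates immunoblotted for pFGFR, FGFR2, pPLCγ, pErk.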
# SNU-16 [7] = assay: Antiproliferative activity against human SNU-16 cells assessed as reduction in cell viability measured for 72 hrs by celltiter-glo reagent based assay; type: functional; conditions: SNU-16, 72 h; how it was run: as §1
# [8] = target: Fibroblast growth factor receptor 1 (Homo sapiens) (UniProt P11362); assay: Induction of FGFR1 degradation in human NCI-H1581 cells at 100 nM measured for 6 hrs Western blot analysis relative to control; type: cell-based
# How it was run: (§3)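 NCI-H1581 (FGFR1), MCF7 (FGFR3) and Huh7 (FGFR4) cells, which endogenously express the isoforms, treated with 100 nM for 6 h; isoform levels by Western blot against β-actin, three biologically independent experiments.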
# BaF3 = assay: Antiproliferative activity against mouse BaF3 cells expressing Tel-FGFR1 assessed as cell growth inhibition measured after 72 hrs by celltiter-glo reagent based assay; type: functional; conditions: BaF3, 72 h
# How it was run: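 Ba/F3 cells stably expressing cytoplasmic TEL-FGFR1, -2, -3 or -4 fusions were treated in 96-well format, final DMSO 0.1%, for 72 h. Viability read by CellTiter-Glo luminescence after 10 min at room temperature. Inhibition calculated from blank- and control-corrected RLU; IC50 from 4-parameter concentration–response fit.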
# [9] = target: Fibroblast growth factor receptor (Homo sapiens) (UniProt P22607+P11362+P22455+P21802); assay: Induction of FGFR degradation in human KATO III stomach cancer cell line assessed as reduction in FGFR phosphorylation at A-loop Tyr656/657 residue at 25 nM measured for 6 hrs; type: cell-based
# How it was run: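 KATO III cells treated 6 h at the indicated concentrations with degrader or BGJ398; FGFR A-loop Tyr656/657 autophosphorylation monitored by immunoblot.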
# [10] = AUC (0 to infinity) in mouse at 20 mg/kg, po measured at 0.25 to 24 hrs by LC-MS/MS analysis; conditions: in vivo
# [11] = target: T1, Protein cereblon/Fibroblast growth factor receptor 2; assay: PROTAC activity at CRBN/FGFR2 in human KATO III stomach cancer cell line assessed as FGFR2 degradation by measuring FGFR2 expression level upto 300 nM measured for 6 hrs by Western blotting analysis; type: cell-based; how it was run: as §2
# [12] = Toxicity in BALB/c mouse xenografted with human SNU-16 cells assessed as body weight loss at 20 mg/kg, po administered for 15 days and measured on day 2; type: organism-based; conditions: in vivo, 48 h, time 2 day
# How it was run: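 Female BALB/c nude mice, 5 weeks old (20–22 g), carried subcutaneous SNU-16 xenografts in the right flank. Dosing began at mean tumor volume 50–100 mm3, after randomization by body weight, n = 5. Mice received 20 mg/kg/day by gavage in 0.5% CMC-Na, QD for 15 d, with vehicle controls. Body weight was measured every 2 days.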
# [13] = target: T1, Protein cereblon/Fibroblast growth factor receptor 2; assay: PROTAC activity at CRBN/FGFR2 in human KATO III stomach cancer cell line assessed as FGFR2 degradation measured for 6 hrs by immunoblot analysis; type: cell-based
# How it was run: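 KATO III cells treated for 6 h at the stated concentrations, added from 10 mM DMSO stocks (final DMSO below 0.5%). Cells were washed with PBS and lysed in 2× loading buffer, then run on SDS-PAGE and blotted to PVDF. Anti-FGFR2 was applied overnight at 4 °C, with ECL detection. FGFR2 was expressed as FGFR2/β-actin, normalized to DMSO-treated cells, from three independent biological experiments.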
# [14] = target: Fibroblast growth factor receptor 3 (Homo sapiens) (UniProt P22607); assay: Inhibition of partial length human FGFR3 at 1000 nM by KINOMEscan analysis relative to control
# How it was run: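 97-kinase scanEDGE panel screened at 1000 nM; results reported as % Ctrl, lower values meaning stronger inhibition.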
# [15] = target: Fibroblast growth factor receptor 3 (Homo sapiens) (UniProt P22607); assay: Induction of FGFR3 degradation in human MCF7 cells at 100 nM measured for 6 hrs Western blot analysis; type: cell-based; how it was run: as §3
# [16] = Antiproliferative activity against human HEK293T cells assessed as reduction in cell viability measured for 72 hrs by celltiter-glo reagent based assay; type: toxicity, HEK-293T; how it was run: as §1
# T1 sequence (P21802 22-821 limits assumed): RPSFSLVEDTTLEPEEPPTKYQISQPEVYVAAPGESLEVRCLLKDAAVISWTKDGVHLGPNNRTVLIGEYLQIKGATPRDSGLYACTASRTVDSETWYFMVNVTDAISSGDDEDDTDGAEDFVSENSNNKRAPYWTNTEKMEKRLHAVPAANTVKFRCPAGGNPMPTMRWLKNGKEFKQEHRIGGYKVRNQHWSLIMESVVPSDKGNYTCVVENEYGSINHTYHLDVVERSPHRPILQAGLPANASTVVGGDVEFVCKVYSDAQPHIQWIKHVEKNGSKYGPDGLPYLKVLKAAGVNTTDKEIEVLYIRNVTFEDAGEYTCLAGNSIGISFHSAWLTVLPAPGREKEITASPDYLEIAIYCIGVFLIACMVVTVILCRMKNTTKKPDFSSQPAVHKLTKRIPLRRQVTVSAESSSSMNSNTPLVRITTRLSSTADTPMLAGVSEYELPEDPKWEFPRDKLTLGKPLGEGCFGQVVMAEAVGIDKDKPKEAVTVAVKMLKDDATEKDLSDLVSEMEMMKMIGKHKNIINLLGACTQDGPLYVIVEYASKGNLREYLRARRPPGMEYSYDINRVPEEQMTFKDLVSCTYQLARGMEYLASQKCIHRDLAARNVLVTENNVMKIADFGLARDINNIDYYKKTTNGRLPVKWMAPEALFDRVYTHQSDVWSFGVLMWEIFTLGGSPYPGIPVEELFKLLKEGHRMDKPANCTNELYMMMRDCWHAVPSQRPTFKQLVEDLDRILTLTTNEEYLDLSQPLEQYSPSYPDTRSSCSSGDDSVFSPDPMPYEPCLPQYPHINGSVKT
# T1 sequence (Q96SW2 whole entry partner): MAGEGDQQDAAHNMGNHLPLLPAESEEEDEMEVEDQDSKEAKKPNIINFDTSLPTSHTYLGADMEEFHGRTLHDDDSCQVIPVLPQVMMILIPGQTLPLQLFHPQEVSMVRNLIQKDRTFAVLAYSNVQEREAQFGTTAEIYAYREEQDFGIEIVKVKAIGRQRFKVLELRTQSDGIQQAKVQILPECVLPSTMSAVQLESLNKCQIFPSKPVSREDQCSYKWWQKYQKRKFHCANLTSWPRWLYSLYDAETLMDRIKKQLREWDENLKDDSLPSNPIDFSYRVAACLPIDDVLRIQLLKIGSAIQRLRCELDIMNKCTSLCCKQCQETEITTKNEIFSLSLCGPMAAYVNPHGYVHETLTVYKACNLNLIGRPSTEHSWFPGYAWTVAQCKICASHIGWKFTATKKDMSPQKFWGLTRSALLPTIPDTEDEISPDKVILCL
# Sequence of Fibroblast growth factor receptor 3 (Homo sapiens) (P22607 23-806 limits assumed): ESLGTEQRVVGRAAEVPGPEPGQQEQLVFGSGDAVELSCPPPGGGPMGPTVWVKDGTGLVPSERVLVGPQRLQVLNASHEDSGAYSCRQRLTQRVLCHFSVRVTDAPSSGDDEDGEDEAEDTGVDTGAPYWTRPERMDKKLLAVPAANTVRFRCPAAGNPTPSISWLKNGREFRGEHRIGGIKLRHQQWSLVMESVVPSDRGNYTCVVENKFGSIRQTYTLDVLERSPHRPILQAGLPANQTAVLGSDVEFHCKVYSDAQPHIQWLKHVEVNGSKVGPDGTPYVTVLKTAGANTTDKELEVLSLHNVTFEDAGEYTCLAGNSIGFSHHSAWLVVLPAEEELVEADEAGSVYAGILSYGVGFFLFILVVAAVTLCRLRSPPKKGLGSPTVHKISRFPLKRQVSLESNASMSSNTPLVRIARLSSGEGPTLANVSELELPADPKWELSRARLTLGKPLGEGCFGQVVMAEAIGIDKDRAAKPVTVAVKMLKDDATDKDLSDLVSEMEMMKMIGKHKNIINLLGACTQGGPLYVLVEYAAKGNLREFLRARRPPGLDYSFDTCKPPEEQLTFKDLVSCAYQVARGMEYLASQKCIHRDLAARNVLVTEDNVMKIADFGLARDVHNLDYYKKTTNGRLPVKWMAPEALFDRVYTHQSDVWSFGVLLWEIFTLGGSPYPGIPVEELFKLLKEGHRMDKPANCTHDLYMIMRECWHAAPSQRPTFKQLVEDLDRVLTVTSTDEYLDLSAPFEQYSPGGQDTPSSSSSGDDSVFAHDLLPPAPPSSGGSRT
# Sequence of Fibroblast growth factor receptor 1 (Homo sapiens) (P11362 22-822 limits assumed): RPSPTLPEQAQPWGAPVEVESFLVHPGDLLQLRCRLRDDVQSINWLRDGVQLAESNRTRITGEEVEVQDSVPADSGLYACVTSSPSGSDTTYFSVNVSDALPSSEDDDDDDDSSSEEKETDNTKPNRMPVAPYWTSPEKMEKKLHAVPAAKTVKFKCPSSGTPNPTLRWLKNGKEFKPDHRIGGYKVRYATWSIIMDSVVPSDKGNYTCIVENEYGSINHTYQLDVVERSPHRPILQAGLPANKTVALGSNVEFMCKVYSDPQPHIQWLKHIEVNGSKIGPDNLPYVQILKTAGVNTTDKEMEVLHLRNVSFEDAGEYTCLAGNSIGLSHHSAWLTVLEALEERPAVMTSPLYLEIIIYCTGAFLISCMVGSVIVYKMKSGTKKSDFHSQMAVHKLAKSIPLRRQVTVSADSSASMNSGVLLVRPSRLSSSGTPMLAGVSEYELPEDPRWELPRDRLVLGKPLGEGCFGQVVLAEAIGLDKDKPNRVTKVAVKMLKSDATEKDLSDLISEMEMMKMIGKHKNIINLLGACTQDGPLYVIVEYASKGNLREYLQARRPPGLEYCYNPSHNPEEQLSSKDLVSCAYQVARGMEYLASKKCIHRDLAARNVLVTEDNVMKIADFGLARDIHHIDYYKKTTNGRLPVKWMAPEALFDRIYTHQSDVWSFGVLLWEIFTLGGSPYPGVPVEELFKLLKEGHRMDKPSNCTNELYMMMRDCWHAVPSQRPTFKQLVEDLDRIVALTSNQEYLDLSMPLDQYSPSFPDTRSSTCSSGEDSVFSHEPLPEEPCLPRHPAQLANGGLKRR
# Sequence of Fibroblast growth factor receptor 2 (Homo sapiens) (P21802 22-821 limits assumed): as the sequence (P21802 22-821 limits assumed) above
structure (smiles),measurement,setting,value
COc1cc(OC)c(Cl)c(NC(=O)N(C)c2cc(Nc3ccc(N4CCN(C(=O)C5CCN(c6ccc7c(c6)C(=O)N(C6CCC(=O)NC6=O)C7=O)CC5)CC4)cc3)ncn2)c1Cl (stereo not drawn),Activity,[1],Active
same,Activity,[2],inactive
same,Activity,[3],Non-Toxic
same,IC50,NCI-H1975,> 10000 nM
same,Activity,[4],Non-Toxic
same,Activity,[5],Tde
same,Activity,SNU-16 [6],Active
same,IC50,SNU-16 [7],3.7 nM
same,Activity,[8],43%
same,IC50,BaF3,125 nM
same,Activity,[9],Active
same,AUC(0-inf),[10],387 ng·h/mL
same,Activity,[11],inactive
same,Activity,[12],Non-Toxic
same,Activity,[13],inactive
same,inhibition,[14],71%
same,Activity,[15],inactive
same,IC50 at 72 h,[16],> 10000 nM
